From PubChem
Sampled rows, rich in hits. Any-hit rate of the full collection: about 1.3%.
TbMetRS inhib: Trypanosoma brucei MetRS inhibition; purified T. brucei MetRS, ATP depletion, Kinase-Glo luminescence; inhibition, % at 11.9 µM; actives 0.4% (n = 360,000); AID 624268;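 active = inhibition above a per-plate cutoff of the control wells' mean inhibition plus 3 SD, cut at about 5.5% in these data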;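 note: 0% = DMSO wells median and 100% = median of wells with control inhibitor compound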
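technique = Kinase-Glo luminescence, ATP depletion format | system = purified MetRS (methionyl-tRNA synthetase) enzyme from Trypanosoma brucei | timing = 15 min preincubation, 2 h reaction, all 25 °C | evaluation = percent inhibition versus plate control medians | dosing = single dose, 11.9 µM final nominal, 0.9% final DMSO | also added = substrates ATP, L-methionine and bulk Escherichia coli tRNA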
Lipid droplet: hepatic lipid droplet formation modulation; AML12 mouse hepatocytes, oleate lipid droplets, BODIPY imaging; inhibition, % at 6.5 µM; actives 0.4% (n = 240,000);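 active = lipid droplet intensity inhibited by at least 50%, with more than 500 cells counted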
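Assay system: AML12 hepatocytes (mouse) / Also added: 100 µM oleic acid challenge / Times: overnight treatment with compound plus oleate / Detection: high-content imaging of BODIPY-stained droplets and DAPI nuclei / Evaluation: % inhibition of lipid droplet signal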
HCV NS3 hel inh: inhibitors of Hepatitis C virus NS3 helicase | NS3 helicase DNA unwinding, Cy5 molecular beacon fluorescence | inhibition, % at 10.9 µM | actives 0.56% (n = 290,000);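 active = inhibition above the mean of all tested compounds plus 3 SD, set per campaign, cut at about 35% in these data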;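 note: 0% = DMSO wells and 100% = thioflavine S control wells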
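Compound dosing – single dose, 10.9 µM nominal final, DMSO 0.8% final · System – NS3 helicase fragment of HCV · Buffer or medium – MOPS pH 6.5, MgCl2, DTT, Tween20, BSA · Signal – Cy5 beacon fluorescence read at start and 1 h · Also added – annealed dual-labelled DNA beacon duplex, ATP-started · Schedule – 1 h at 25 °C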
core dimer inh: blocks dimerization of HCV core protein | actives 0.33% (n = 300,000) | TR-FRET GST/Flag-core106 dimerization, 1536-well | inhibition, % at 5 µM;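 active = inhibition above the mean of all tested compounds plus 3 SD, set per screening campaign, cut at about 45% in these data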
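System: GST/Flag-tagged HCV core106 proteins. Incubation: compound-protein-antibody incubation 4 h at 22.5 °C. Technique: HTRF with 340 nm excitation, 617/671 nm emission. Medium: KF-containing HEPES buffer, pH 7.45, DTT, CHAPS, BSA. Read-out: inhibition (%) from 671 over 617 nm ratio. Also added: Eu(K)-anti-GST 90 ng/mL plus XL665-anti-Flag 1 µg/mL.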
Hep lipid conf: confirmation of inhibitors of hepatic lipid droplet formation | actives 65% (n = 870) | AML12 mouse hepatocytes, BODIPY lipid droplet imaging; droplets induced with 100 µM oleic acid | inhibition, % at 5.2 µM | shares compounds with Lipid droplet;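 active = inhibition of lipid droplet metric at least 50%, with more than 300 cells in each of four replicates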;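 note: plate controls were DMSO with oleic acid for no effect and 5 µM Triacsin-C for full effect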
AML12 tox img: counter-screen for cytotoxicity in AML12 mouse hepatocytes | shares compounds with Lipid droplet | DAPI nuclear morphology cytotoxicity imaging; active compounds read high; cells fed 100 µM oleate overnight | z-score at 5 µM | actives 3% (n = 870) | AID 463200; in the data active = z-score above about 6.3;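 note: compound exposure lasted overnight at 37 °C before fixation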
AML12 tox ATP: confirmation of cytotoxicity in AML12 mouse hepatocytes | cytotoxicity, % at 50 µM | AID 463219 | 530 tested, under 10 active | shares compounds with Lipid droplet | AML12 mouse hepatocyte viability, ATP luminescence; cells loaded with 100 µM oleic acid;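 active = cytotoxicity above 50% in each of four replicates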;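 note: compound exposure lasted overnight at 37 °C before the ATP read; 0% = DMSO-treated cells and 100% = wells with no cells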
Numbers without * were called inactive; / = no result shown.

SMILES	TbMetRS inhib	Lipid droplet	HCV NS3 hel inh	core dimer inh	Hep lipid conf	AML12 tox img	AML12 tox ATP
CC(=O)c1ccc(Nc2nc(=O)c3cccnc3s2)cc1	0	77*	0	-1	20	-0.77	/
O=C(NC1CCOC1=O)OCc1ccccc1 (stereo not drawn)	0	/	/	/	/	/	/
O=C(Nc1ccc(Oc2ccccc2)cc1)c1csc([C@@H]2C[C@H](O)[C@@H](CO)O2)n1	0	/	/	/	/	/	/
COc1cc(NC(=O)c2cccs2)c(OC)cc1NC(=O)CCC(=O)Nc1ccc(C)cc1	0	68*	5	1	108*	0.29	15
CCCN1C(=O)/C(=C/c2c(N3CCNC(=O)C3CC(=O)OCC)nc3c(C)cccn3c2=O)SC1=S (stereo not drawn)	0	74*	-1	9	58*	0.065	/
Cc1ccc(NC(=O)C2CCCN(S(=O)(=O)c3c(C)noc3/C=C/N(C)C)C2)cc1F (stereo not drawn)	-1	57*	18	7	77*	-0.69	8
O=C(NC(c1ccc(Cl)cc1)c1ccsc1)C1CCN(Cc2cccc(Cl)c2)CC1 (stereo not drawn)	0	/	/	/	/	/	/
CN1C(=O)c2ccccc2Sc2ccc(C(=O)O)cc21	0	12	16	5	/	/	/
Cc1ccc(-n2nc3c(=O)n(CC(=O)NC4CCCCC4)nc(C)c3c2C)cc1	0	57*	5	-3	88*	-0.23	17
CCC(=O)c1ccc(OCC(=O)NCC2COc3ccccc3O2)cc1 (stereo not drawn)	0	/	/	/	/	/	/
O=C(NCC(F)(F)F)C1C(=O)Nc2ccccc2C(=O)N1C1CCCC1 (stereo not drawn)	0	/	/	/	/	/	/
COc1ccc(Cl)cc1NC(=O)CN1C(=O)NC2(CCCC2)C1=O	0	88*	-9	9	91*	0.56	15
CN1CC(=O)Nc2ccc([N+](=O)[O-])cc2C1=O	0	91*	1	-1	26	-1.2	/
CCc1cc(C(=O)N2CCc3c([nH]c4ccccc34)C2c2ccc(OC)cc2F)no1 (stereo not drawn)	0	69*	5	9	81*	0.77	-20
O=[N+]([O-])c1cc(S(=O)(=O)Nc2cccc(Cl)c2)ccc1N/N=C/c1ccc(N2CCOCC2)cc1	0	0	-4	15	/	/	/
COc1ccc(Cl)cc1NC(=O)CN(C)C(=O)Cc1ccc2c(c1)CCC2	0	52*	-24	-2	85*	0.13	19
O=C(COC(=O)CCc1c[nH]c2ccccc12)NCc1ccc(Cl)cc1	1	0	-6	4	/	/	/
CCOC(=O)c1c(C)[nH]c(C)c1S(=O)(=O)N1CCN(c2ccc([N+](=O)[O-])cc2)CC1	2	93*	-13	6	-33	0.74	/
CCOc1ccc(CCNC(=O)CSCc2ccc(C)cc2)cc1OCC	-1	88*	-2	-3	109*	-0.82	/
CCN(CC)CCNC(=O)C(C)c1nn(CC)c(=O)c2ccccc12 (stereo not drawn)	0	0	-2	1	/	/	/
COc1ccccc1CNS(=O)(=O)c1ccc2c(c1)CC(C)N2C(=O)C1CCC1 (stereo not drawn)	1	64*	0	6	99*	0.084	21
CCSC(=O)N(CC)CC(=O)Nc1c(CC)cccc1CC	-1	56*	11	2	87*	-0.63	6
COc1ccc(-c2cc(C(=O)N/N=C/c3ccc4c(c3)OCO4)c3ccccc3n2)c(OC)c1	0	/	-8	31	/	/	/
Cc1ccc(-c2nc(S(=O)(=O)c3ccccc3)c(SCC(=O)NCC3CCCO3)o2)cc1 (stereo not drawn)	0	-8	-4	-1	/	/	/
COc1ccc([C@@]23Oc4cc(OC)cc(OC)c4[C@]2(O)[C@H](O)[C@H](C(=O)N(C)C)[C@H]3c2ccccc2)cc1	0	/	/	/	/	/	/
CCC(NC(=O)c1cc(COc2cncc(Cl)c2)on1)c1ccncc1 (stereo not drawn)	0	65*	8	2	11	-0.58	/
FC(F)(F)c1ccc(Cl)c(NC(=S)N/N=C/c2ccccc2C(F)(F)F)c1	-1	52*	-2	9	104*	0.61	1
COc1cc(/C=C2\SC(=S)N(NS(=O)(=O)c3ccccc3)C2=O)cc(OC)c1OC	0	-1	24	7	/	/	/
